Bioassay records from PubChem BioAssay.
Sampled rows, rich in hits. Any-hit rate of the full collection: about 2.3%.
TRPC4 block = blocks the mouse TRPC4 cation channel. Q9QUQ5. HEK293 TRPC4beta/mu-opioid, DAMGO-evoked Fluo4 calcium flux; stronger effect = lower value. B-score at 10 µM. hit rate 0.39% among 300,000. AID 2247;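 active means B-score over 3 SD under the library average, no early fluorescence shift, positive overall ratio signal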
Target sequence (Q9QUQ5 whole entry, looked up): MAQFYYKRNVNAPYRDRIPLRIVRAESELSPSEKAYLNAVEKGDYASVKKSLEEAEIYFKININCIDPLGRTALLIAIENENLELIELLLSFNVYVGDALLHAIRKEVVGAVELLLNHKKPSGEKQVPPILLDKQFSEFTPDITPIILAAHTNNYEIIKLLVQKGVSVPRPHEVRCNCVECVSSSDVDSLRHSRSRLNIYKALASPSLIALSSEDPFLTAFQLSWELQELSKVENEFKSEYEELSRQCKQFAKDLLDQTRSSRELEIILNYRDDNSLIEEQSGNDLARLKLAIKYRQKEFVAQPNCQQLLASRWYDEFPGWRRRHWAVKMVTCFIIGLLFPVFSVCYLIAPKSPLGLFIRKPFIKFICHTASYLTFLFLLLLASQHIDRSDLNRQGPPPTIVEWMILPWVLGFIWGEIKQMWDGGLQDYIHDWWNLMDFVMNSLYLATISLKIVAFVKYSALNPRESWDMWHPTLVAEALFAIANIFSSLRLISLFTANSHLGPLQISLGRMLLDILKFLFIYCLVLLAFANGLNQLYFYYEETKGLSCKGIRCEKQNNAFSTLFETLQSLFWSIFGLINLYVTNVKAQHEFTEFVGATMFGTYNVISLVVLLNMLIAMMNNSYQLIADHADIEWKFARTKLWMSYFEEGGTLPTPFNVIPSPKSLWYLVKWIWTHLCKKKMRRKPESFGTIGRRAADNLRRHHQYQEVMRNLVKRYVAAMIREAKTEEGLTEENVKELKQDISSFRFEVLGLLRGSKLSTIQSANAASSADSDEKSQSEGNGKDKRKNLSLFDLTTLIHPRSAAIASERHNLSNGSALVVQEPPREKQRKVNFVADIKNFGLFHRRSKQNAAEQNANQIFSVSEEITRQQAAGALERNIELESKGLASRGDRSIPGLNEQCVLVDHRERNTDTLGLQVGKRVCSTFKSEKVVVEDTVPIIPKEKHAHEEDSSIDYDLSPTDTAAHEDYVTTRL
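Test system – stable TRPC4beta/mu-opioid receptor HEK293 cells · Probe or stimulus – DAMGO, a submaximal dose followed by a maximal one · Dosing – one concentration per compound · Signal – Fluo4 calcium fluorescence by kinetic imaging, 5 s 1 Hz baseline · Evaluation – per-well B score of integrated baseline-normalized Fluo4 ratio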
TRPC4 agonist = TRPC4 (mouse) channel activation. Q9QUQ5. HEK293 TRPC4beta/mu-opioid, Fluo4 calcium fluorescence; stronger effect = higher value. B-score at 10 µM. hit rate 0.49% among 310,000. AID 2237;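 active means B-score above 5 SD of library B-scores, and initial fluorescence ratio not above library mean plus 5 SD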;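 further: positive B-score marks a calcium rise read as TRPC4 activation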
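system = HEK293 cells stably co-expressing mouse TRPC4beta and mu-opioid receptor | schedule = Fluo4 dye loading 45 min at room temperature, 110 s recording | measure = B-scored integrated calcium fluorescence ratio | signal = Fluo4 calcium-sensitive dye fluorescence, kinetic, 1 Hz baseline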
TRPC6 inh = inhibitors of mouse TRPC6 channel; Q61143; HEK293-TRPC6, membrane potential dye, ACh-evoked depolarization; stronger effect = lower value; B-score at 10 µM; hit rate 1.1% among 310,000; AID 2553;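 active means B-score under library mean minus 3 SD, initial fluorescence not abnormally high, positive integrated signal ratio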;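 further: B-score derived from integrated fluorescence ratio over the kinetic read; more negative B-score means stronger inhibition of depolarization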
TRPC4 PAM = allosterically enhances the mouse TRPC4 cation channel | Q9QUQ5 | HEK293 TRPC4beta/mu-opioid, DAMGO EC20, Fluo-4 Ca2+ flux; stronger effect = higher value | B-score at 10 µM | hit rate 0.42% among 310,000 | AID 2227;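 active means B-score of calcium response area above 5 SD of library B-scores, with initial fluorescence ratio within 5 SD of library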;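 further: B-score of integrated fluorescence ratio over time as area under calcium response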
TRPC6 activator = mouse TRPC6 channel activation; hit rate 0.13% among 310,000; HEK293-TRPC6 membrane potential dye fluorescence; stronger effect = higher value; Q61143; B-score at 10 µM;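 active means B-score of the integrated fluorescence ratio above library mean plus 3 SD, and starting fluorescence ratio within library mean plus 5 SD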;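 further: higher score means more depolarization so channel activation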
TRPC4 sel inh 2 = mouse TRPC4 off-target activity of TRPC6 inhibitors, second screen. inhibition, % at 10 µM. shares compounds with TRPC6 inh. HEK293 TRPC4/MOR, membrane potential dye fluorescence; channel activated by saturating DAMGO dose. hit rate 42% among 920;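 active means compounds whose fluorescence signal differed from control wells by over 3 SD, either direction, in both duplicate plates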
TRPC4 spec = tests whether TRPC6 inhibitors also affect mouse TRPC4 | shares compounds with TRPC6 inh | HEK293 TRPC4/mu-opioid, membrane potential fluorescence | activity change, negative = inhibition, % at 10 µM | hit rate 61% among 920;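 active means rise or fall in signal beyond 3 SD of buffer-only wells in both replicate plates, either sign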;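 further: integrated kinetic ratio of fluorescence range over baseline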
HEK293 MPD ctr 2-1 = second check of TRPC6 inhibitor effects in parental HEK293 cells. hit rate 31% among 920. shares compounds with TRPC6 inh. parental HEK293 membrane potential dye fluorescence; maximal acetylcholine challenge after compound addition. signal change vs control, % at 10 µM;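 active means membrane potential signal moving either way by over 3 SD of the maximum-effect control, in both duplicate plates, meaning non-specific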
HEK293 MPD ctr-1 = checks TRPC6 inhibitor effects in parental HEK293 cells | shares compounds with TRPC6 inh | parental HEK293 membrane potential dye fluorescence | membrane potential signal change, % at 10 µM | hit rate 60% among 920 | AID 2780;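 active means membrane potential signal shifting up or down by more than 3 SD of buffer-only wells, on both duplicate plates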
HEK293 MPD ctr-2 = counter-screen for TRPC6 modulators: effect in parental HEK293 cells | membrane potential signal change, % at 10 µM | shares compounds with TRPC6 inh | membrane potential dye fluorescence | AID 488924 | hit rate 51% among 2,400;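 active means membrane potential signal moves up or down beyond 5 SD from buffer-only wells, on both duplicate plates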
HEK293 MPD ctr 2-2 = second check of TRPC6 modulator effects in parental HEK293 cells. shares compounds with TRPC6 inh. membrane potential dye fluorescence; after compound, maximal acetylcholine stimulation. inhibition, % at 10 µM. hit rate 14% among 2,400;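 active means membrane potential signal drops by more than 5 SD from the mean control signal, in both duplicate plates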;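 further: plate controls were acetylcholine ECmax control wells for no effect and buffer only wells for full effect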
TRPC4 ctr mod = mouse TRPC4 off-target activity of TRPC6 modulators; shares compounds with TRPC6 inh; HEK293 TRPC4/mu-opioid, membrane potential fluorescence; percent change from control (negative = decrease, positive = increase), % at 10 µM; hit rate 69% among 2,400; AID 488927;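 active means membrane potential signal moved up or down beyond 5 SD of buffer control wells, in both duplicate plates, actives on both sides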;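 further: plate controls were assay buffer wells for no effect and DAMGO maximal-effect wells for full effect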
TRPC4 ctr inh 2 = second selectivity test of TRPC6 modulators against mouse TRPC4. hit rate 55% among 2,400. HEK293 TRPC4/mu-opioid, membrane potential dye fluorescence; stimulated with maximal-effect DAMGO. shares compounds with TRPC6 inh. inhibition, % at 10 µM;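 active means drop in membrane potential signal beyond 5 SD of the control wells in both duplicate plates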;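 further: TRPC4 counter screen for TRPC6 hits run under conditions tuned for TRPC6 not TRPC4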
TRPC6 inh conf = confirmation of mouse TRPC6 inhibitors; hit rate 43% among 3,300; shares compounds with TRPC6 inh; HEK293-TRPC6, membrane potential dye, ACh-evoked depolarization; inhibition, % at 10 µM;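 active means fluorescence ratio falls more than 5 SD below the full-stimulation control mean, in both duplicate runs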;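 further: integrated fluorescence ratio of peak minus minimum over baseline after agonist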
TRPC6 act confirm = mouse TRPC6 activator confirmation. shares compounds with TRPC6 inh. HEK293-TRPC6 membrane potential dye fluorescence, FDSS. activation, % at 10 µM. hit rate 11% among 2,800. AID 488961;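 active means ratio signal rise beyond 5 SD above unstimulated control wells' mean, seen in both duplicate runs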;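 further: plate controls were buffer EC0 wells for no effect and acetylcholine ECmax response for full effect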
Active calls of the source: *; i = inactive; / = no result shown.

SMILES	TRPC4 block	TRPC4 agonist	TRPC6 inh	TRPC4 PAM	TRPC6 activator	HEK293 MPD ctr-2	HEK293 MPD ctr 2-2	TRPC4 ctr mod	TRPC4 ctr inh 2	TRPC6 inh conf	TRPC6 act confirm	others
Clc1ccc(-[n+]2c(-c3cccc(Br)c3)[nH]c3nc4ccccc4nc32)cc1	i	i	-5.1*	i	i	i	i	i	38%*	i	i
N#Cc1c(N)n(-c2cccc(O)c2)c2nc3ccccc3nc12	i	i	i	i	i	/	/	/	/	/	/
CCOC(=O)c1c(C)n(C)c2ccc(O)c(CN(C)C)c12	i	i	-8.7*	i	i	-242%*	i	-41%*	59%*	62%*	i
O=C1C=C(Nc2ccc(Cl)cc2)C(=O)N1c1ccc(Cl)cc1	i	i	i	i	i	/	/	/	/	/	/
COCCNc1c2c(nc3ccccc13)CCC2	-6*	i	-5.2*	i	i	-144%*	i	-26%*	52%*	46%*	i
CCN1CCN(C(c2cccs2)C(C)NS(=O)(=O)c2ccc(C)cc2)CC1 (centres undefined)	i	i	i	i	i	/	/	/	/	/	/
Nc1ccc(C(=O)N/N=C/c2c[nH]c3ccccc23)cc1	i	i	i	i	i	/	/	/	/	/	/
Cc1cccc(CN2C(=O)c3ccccc3S(=O)(=O)c3ccc(C(=O)NCCCN4CCCC4)cc32)c1	i	i	-5.1*	i	i	i	i	i	57%*	41%*	i
Cc1cccn2c(=O)c3cc(C(N)=S)c(=N)n(CCCOC(C)C)c3nc12	i	i	-7.3*	i	i	/	/	/	/	i	i	TRPC4 sel inh 2=i;TRPC4 spec=-19%*;HEK293 MPD ctr 2-1=i;HEK293 MPD ctr-1=-408%*
O=C(NC1CCN(c2ncccn2)CC1)c1ccccc1F	i	i	i	i	i	/	/	/	/	/	/
CCSc1nsc(NC(=O)Nc2ccccc2F)n1	i	i	i	i	i	/	/	/	/	/	/
COc1ccc(CCn2nc(C)c([N+](=O)[O-])c2C)cc1	i	i	-5.2*	i	i	i	i	20%*	i	i	/
Cc1ccc(NC(=O)NNC(=O)C2CC(c3cccs3)=NO2)cc1 (centres undefined)	i	i	i	i	i	/	/	/	/	/	/
COc1nc(C)nc2c1sc1nc3c(cc12)COC(C)(C)C3	i	i	-6.4*	i	i	i	i	-12%*	i	i	i
Clc1ccc2c(c1)C(N1CCNCC1)=Nc1ccccc1O2	i	i	-5.1*	i	i	i	i	8.0%*	48%*	i	i
c1ccc2c(c1)CCN(c1ncnc3c1[nH]c1ccccc13)C2	i	86*	-5.7*	i	i	i	i	i	63%*	i	i
CCOC(=O)c1c(NC(=O)CSc2nnc(C)s2)sc2c1CCN(C)C2	i	i	-5.8*	i	i	-65%*	i	-16%*	i	i	i
O=C(NC1CCCCC1)C(c1ccccn1)N(C(=O)Cc1cccs1)c1ccc(Cl)cc1 (centres undefined)	i	i	-6.9*	i	i	/	/	/	/	i	/	TRPC4 sel inh 2=i;TRPC4 spec=22%*;HEK293 MPD ctr 2-1=i;HEK293 MPD ctr-1=11%*
Cc1ccc2[nH]c3c(=O)n(CCN4CCOCC4)cnc3c2c1	i	i	i	i	i	/	/	/	/	/	/
COc1ccc(C(=O)/C=C/c2cc(OC)c(O)c(OC)c2)c(F)c1	i	i	i	i	18*	288%*	i	54%*	i	i	108%*
Cn1cnnc1SCC(=O)NN(c1ccccc1)c1ccccc1	i	i	i	i	i	/	/	/	/	/	/
COc1cc(/C=C2/C(=O)ON=C2c2ccccc2)ccc1O	i	i	i	i	i	/	/	/	/	/	/
CCOC(=O)c1sc(-c2ccc(F)cc2)cc1NC(=O)Nc1ccccc1OC	i	i	i	i	i	/	/	/	/	/	/
Cc1ccc(S(=O)(=O)N2CCN(C(=O)COC(=O)C3CCC3)CC2)c(C)c1	i	i	i	i	i	/	/	/	/	/	/
CC(=O)C1=C(O)C(=O)N(Cc2ccccc2)C1c1ccc(F)cc1 (centres undefined)	i	i	i	i	i	/	/	/	/	/	/
COc1ccc(Nc2c3c(nc4ccccc24)CCCC3)cc1OC	i	i	-6*	i	i	i	i	i	44%*	i	i
CN(C)CCCNC(=O)N1c2ccccc2C=Cc2ccccc21	i	i	-5.3*	i	i	i	i	i	i	66%*	i
COCCn1nnnc1C(c1cccc(OC)c1OC)N1CCN(C(=O)c2ccco2)CC1 (centres undefined)	i	i	i	i	i	/	/	/	/	/	/
